Laboratory results taken from ChEMBL document CHEMBL1142515, “Synthesis and evaluation of structurally constrained quinazolinone derivatives as potent and selective histamine H3 receptor inverse agonists” (J Med Chem, 2008).

Legend:
[1] = Cmax in Beagle dog at 0.3 mg/kg, iv and 1 mg/kg, po; assay type: ADME, organism-based, Canis lupus familiaris; conditions: in vivo
Method in brief: (§1)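 Male SD rats, male Beagle dogs, male rhesus monkeys given single doses iv (PEG400/EtOH/H2O 50/10/40) or po by gavage (0.5% methylcellulose suspension). Rats 1 mg/kg iv and 3 mg/kg po; dogs and monkeys 0.3 mg/kg iv and 1 mg/kg po. Plasma sampled at multiple times up to 24 h, deproteinized with ethanol plus internal standard. Mean of n = 3 animals/dose.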

Canis familiaris = assay: Toxicity against in anesthetized Beagle dog assessed as cardiovascular effects; assay type: organism-based, Canis lupus familiaris; conditions: in vivo
Method in brief: (§2)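 Anesthetized, ventilated dogs given 3 mg/kg iv and monitored for cardiovascular effects.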

Brain [2] = assay: Drug level in Sprague-Dawley rat brain at 10 mg/kg, po after 2 hrs; assay type: ADME, organism-based; parameters: dose 10 mg/kg, route oral; conditions: in vivo
Method in brief: (§3)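 Male SD rats dosed orally at 10 mg/kg. Plasma, brain and CSF concentrations determined 2 h after dosing. Brain/plasma ratio taken from these levels. Mean of n = 3 animals.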

Histamine H3 receptor [3] = molecular target: Histamine H3 receptor (Rattus norvegicus, UniProt Q9QYN8); assay: Displacement of [3H]N-alpha-methylhistamine from rat recombinant histamine H3 receptor expressed in HEK293 cells; assay type: cell-based
Chain of Histamine H3 receptor (Rattus norvegicus, UniProt Q9QYN8) (Q9QYN8 whole entry): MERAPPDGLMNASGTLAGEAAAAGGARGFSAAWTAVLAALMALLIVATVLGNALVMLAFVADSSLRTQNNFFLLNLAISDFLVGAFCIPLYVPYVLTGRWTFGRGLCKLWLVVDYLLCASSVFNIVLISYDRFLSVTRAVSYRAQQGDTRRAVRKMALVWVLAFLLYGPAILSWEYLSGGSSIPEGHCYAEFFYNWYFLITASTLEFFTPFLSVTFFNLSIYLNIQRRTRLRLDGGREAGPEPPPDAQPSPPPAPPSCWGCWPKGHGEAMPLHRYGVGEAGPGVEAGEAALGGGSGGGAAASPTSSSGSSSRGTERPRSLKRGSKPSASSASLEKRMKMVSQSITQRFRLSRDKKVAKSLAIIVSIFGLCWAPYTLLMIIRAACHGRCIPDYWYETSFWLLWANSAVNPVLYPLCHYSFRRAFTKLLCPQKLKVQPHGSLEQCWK

Rattus norvegicus [4] = assay: Ex vivo receptor occupancy of histamine H3 receptor in Sprague-Dawley rat assessed as drug level in brain at 1 mg/kg, po after 2 hrs; assay type: functional
Method in brief: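 Male SD rats given vehicle or 1 mg/kg compound by oral gavage and decapitated at 2 h. Striatal sections (20 μm) incubated 10 min at room temperature with 400 pM tritiated H3 inverse agonist radioligand in sodium phosphate buffer. Nonspecific binding defined with 10 μM R-α-methylhistamine. Beta-Imager exposure 6 h. Drug levels measured by LC-MS/MS.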

Histamine H3 receptor [5] = molecular target: T1, Histamine H3 receptor (Homo sapiens, UniProt Q9Y5N1); assay: Displacement of [3H]N-alpha-methylhistamine from human recombinant histamine H3 receptor expressed in CHO-K1 cells; assay type: cell-based
T1 sequence (Q9Y5N1 whole entry): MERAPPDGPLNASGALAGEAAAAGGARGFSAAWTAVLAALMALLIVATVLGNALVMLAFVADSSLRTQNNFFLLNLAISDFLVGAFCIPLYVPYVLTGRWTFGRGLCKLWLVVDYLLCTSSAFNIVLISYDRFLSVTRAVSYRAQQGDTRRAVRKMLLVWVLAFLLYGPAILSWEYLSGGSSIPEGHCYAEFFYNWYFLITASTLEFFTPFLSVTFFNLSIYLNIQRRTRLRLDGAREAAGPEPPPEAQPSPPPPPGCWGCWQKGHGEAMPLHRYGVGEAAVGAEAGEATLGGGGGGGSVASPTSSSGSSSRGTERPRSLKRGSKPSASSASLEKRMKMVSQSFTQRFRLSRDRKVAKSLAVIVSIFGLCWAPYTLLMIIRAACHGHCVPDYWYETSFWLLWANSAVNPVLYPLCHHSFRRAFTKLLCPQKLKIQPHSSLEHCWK

LLC-PK1 [6] = assay: Ratio of permeability from apical to basolateral side over basolateral to apical side in pig LLC-PK1 cells expressing mouse MDR1a; assay type: ADME, cell-based, Sus scrofa
[7] = molecular target: Voltage-gated inwardly rectifying potassium channel KCNH2 (Homo sapiens, UniProt Q12809); assay: Antagonist activity at human ERG in HEK293 cells assessed as inhibition of [35S]N-[(4R)-1'-[(2R)-6-cyano-1,2,3,4-tetrahydro-2-naphthalenyl]-3,4-dihydro-4-hydroxyspiro[2H-1-benzopyran-2,4'-piperidin]-6-yl]methanesulfonamide binding
Chain of Voltage-gated inwardly rectifying potassium channel KCNH2 (Q12809 whole entry): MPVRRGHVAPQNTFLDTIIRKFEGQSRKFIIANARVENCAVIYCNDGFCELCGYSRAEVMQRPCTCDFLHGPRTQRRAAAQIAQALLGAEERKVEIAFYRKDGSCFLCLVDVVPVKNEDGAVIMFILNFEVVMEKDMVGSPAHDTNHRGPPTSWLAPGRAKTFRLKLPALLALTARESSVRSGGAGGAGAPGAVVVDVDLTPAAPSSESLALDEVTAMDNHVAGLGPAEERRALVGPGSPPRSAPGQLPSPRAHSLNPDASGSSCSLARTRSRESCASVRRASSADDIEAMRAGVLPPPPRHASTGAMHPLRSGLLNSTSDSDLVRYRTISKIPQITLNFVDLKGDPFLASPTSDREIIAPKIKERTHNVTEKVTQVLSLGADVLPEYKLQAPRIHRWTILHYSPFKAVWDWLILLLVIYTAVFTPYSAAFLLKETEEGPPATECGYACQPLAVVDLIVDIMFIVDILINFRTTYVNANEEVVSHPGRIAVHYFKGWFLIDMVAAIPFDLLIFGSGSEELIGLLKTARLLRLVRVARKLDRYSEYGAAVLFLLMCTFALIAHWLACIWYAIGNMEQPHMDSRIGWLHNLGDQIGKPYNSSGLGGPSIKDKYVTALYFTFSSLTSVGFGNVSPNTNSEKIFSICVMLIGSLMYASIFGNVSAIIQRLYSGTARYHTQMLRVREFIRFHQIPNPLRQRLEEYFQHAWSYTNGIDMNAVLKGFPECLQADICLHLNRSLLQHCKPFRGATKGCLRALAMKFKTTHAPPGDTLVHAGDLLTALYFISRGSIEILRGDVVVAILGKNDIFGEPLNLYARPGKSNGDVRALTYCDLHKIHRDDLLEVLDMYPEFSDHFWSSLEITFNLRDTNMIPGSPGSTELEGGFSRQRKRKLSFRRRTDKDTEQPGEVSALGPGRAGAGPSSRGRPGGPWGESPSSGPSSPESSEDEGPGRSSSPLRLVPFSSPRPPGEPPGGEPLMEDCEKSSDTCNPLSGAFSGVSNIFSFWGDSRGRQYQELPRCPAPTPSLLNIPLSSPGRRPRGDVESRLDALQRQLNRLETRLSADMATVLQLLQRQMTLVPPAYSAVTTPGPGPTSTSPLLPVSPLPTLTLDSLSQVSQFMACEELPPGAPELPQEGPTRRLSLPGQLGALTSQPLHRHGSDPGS

Mus musculus [8] = assay: Ex vivo receptor occupancy of histamine H3 receptor expressed in po dosed MDR1a deficient CF1 mouse plasma assessed by brain occupancy/brain to plasma ratio after 2 hrs; assay type: functional
Method in brief: (§4)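 Female wild-type and mdr1a (−/−) CF-1 mice given vehicle or compound po (0.1–3 mg/kg) and decapitated at 2 h. Coronal striatal sections (20 μm) incubated 10 min at room temperature with 400 pM tritiated quinazolinone H3 inverse agonist radioligand in sodium phosphate buffer. Nonspecific binding defined with 10 μM R-α-methylhistamine. Sections imaged 6 h by beta-Imager. Brain Occ90 obtained from occupancy versus brain concentration. Plasma Occ90 = brain Occ90/brain-to-plasma ratio.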

[9] = Plasma clearance in rhesus monkey at 0.3 mg/kg, iv; assay type: ADME, organism-based, Macaca mulatta; parameters: dose 0.3 mg/kg, route intravenous; method in brief: as §1
[10] = AUC (0 to infinity) in Beagle dog at 1 mg/kg, po; assay type: ADME, organism-based, Canis lupus familiaris, Plasma; parameters: time infinity, dose 1 mg/kg, route oral; conditions: Beagle, plasma; method in brief: as §1
[11] = AUC (0 to infinity) in Sprague-Dawley rat at 3 mg/kg, po; assay type: ADME, organism-based; parameters: time infinity, dose 3 mg/kg, route oral; conditions: plasma; method in brief: as §1
Histamine H3 receptor [12] = molecular target: Histamine H3 receptor (Mus musculus, UniProt P58406); assay: Displacement of [3H]N-alpha-methylhistamine from mouse recombinant histamine H3 receptor
Chain of Histamine H3 receptor (Mus musculus, UniProt P58406) (P58406 whole entry): as the sequence (Q9QYN8 whole entry) above, with T15A, A286T, A290G, R387H, I389V counted along it

Brain [13] = assay: Ex vivo drug level in mdr1a deficient CF1 mouse brain at 1 mg/kg, po after 2 hrs; assay type: ADME, organism-based; parameters: dose 1 mg/kg, route oral
Method in brief: (§5)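 Female mdr1a (+/+) and mdr1a (−/−) CF-1 mice dosed by oral gavage. Terminal blood and whole brain collected 2 h later. Brain homogenized by ultrasonication in 4 volumes water. Plasma and brain deproteinized with ethanol plus internal standard, then measured by LC-MS/MS (positive ESI, MRM). Mean ± SE, n = 3. Brain/plasma ratios calculated from mean values.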

[14] = Drug level in Sprague-Dawley rat cerebrospinal fluid at 10 mg/kg, po after 2 hrs; assay type: ADME, organism-based; parameters: dose 10 mg/kg, route oral; conditions: read-out: Drug uptake; method in brief: as §3
[15] = Ratio of drug level brain to plasma in wild type mdr1a (+/+) CF1 mouse at 1 mg/kg, po after 2 hrs; assay type: ADME, organism-based; parameters: dose 1 mg/kg, route oral; conditions: read-out: BPR; method in brief: as §5
[16] = Plasma clearance in Beagle dog at 0.3 mg/kg, iv; assay type: ADME, organism-based, Canis lupus familiaris; parameters: dose 0.3 mg/kg, route intravenous; method in brief: as §1
[17] = Ex vivo drug level in mdr1a (-/-) deficient CF1 mouse plasma at 1 mg/kg, po after 2 hrs; assay type: ADME, organism-based; parameters: dose 1 mg/kg, route oral; conditions: read-out: Drug uptake; method in brief: as §5
Rattus norvegicus [18] = assay: Increase in tele-methylhistamine level in po dosed Sprague-Dawley rat brain after 2 hrs relative to control; assay type: functional, organism-based
Method in brief: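 Male SD rats given vehicle (0.5% methylcellulose) or compound po at 1, 3, 10 mg/kg, co-dosed with pargyline ip. Decapitated at 2 h and brains homogenized. tele-Methylhistamine measured by HPLC with fluorometry after solid-phase extraction. Mean ± SE from five experiments. Compared with vehicle by ANOVA with Dunnett's test.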

Histamine H4 receptor = Histamine H4 receptor (Homo sapiens, UniProt Q9H3N8); assay: Inhibition of human histamine H4 receptor
LLC-PK1 [19] = assay: Ratio of permeability from apical to basolateral side over basolateral to apical side in pig LLC-PK1 cells expressing human MDR1; assay type: ADME, cell-based, Sus scrofa
[20] = Oral bioavailability in Beagle dog at 1 mg/kg; assay type: ADME, organism-based, Canis lupus familiaris; conditions: Beagle, in vivo; method in brief: as §1
[21] = AUC (0 to infinity) in rhesus monkey at 1 mg/kg, po; assay type: ADME, organism-based, Macaca mulatta, Plasma; parameters: time infinity, dose 1 mg/kg, route oral; conditions: plasma; method in brief: as §1
Histamine H1 receptor = Histamine H1 receptor (Homo sapiens, UniProt P35367); assay: Inhibition of human histamine H1 receptor
Chain of Histamine H1 receptor (P35367 whole entry): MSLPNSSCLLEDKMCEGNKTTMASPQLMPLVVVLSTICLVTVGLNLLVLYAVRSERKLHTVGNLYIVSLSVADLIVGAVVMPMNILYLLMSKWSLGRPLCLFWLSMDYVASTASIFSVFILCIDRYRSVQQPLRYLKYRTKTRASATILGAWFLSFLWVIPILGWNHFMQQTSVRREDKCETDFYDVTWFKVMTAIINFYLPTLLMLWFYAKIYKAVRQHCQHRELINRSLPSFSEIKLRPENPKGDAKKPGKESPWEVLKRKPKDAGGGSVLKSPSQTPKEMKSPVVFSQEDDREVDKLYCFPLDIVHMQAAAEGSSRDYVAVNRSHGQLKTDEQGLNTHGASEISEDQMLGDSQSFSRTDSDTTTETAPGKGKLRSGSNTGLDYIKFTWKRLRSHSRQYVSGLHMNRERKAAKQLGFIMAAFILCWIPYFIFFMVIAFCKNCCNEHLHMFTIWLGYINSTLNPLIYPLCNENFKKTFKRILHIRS

[22] = Cmax in anesthetized Beagle dog at 3 mg/kg, iv; assay type: ADME, organism-based, Canis lupus familiaris; parameters: dose 3 mg/kg, route intravenous; conditions: in vivo; method in brief: as §2
[23] = Ratio of drug level in brain to plasma in Sprague-Dawley rat at 10 mg/kg, po after 2 hrs; assay type: ADME, organism-based; parameters: dose 10 mg/kg, route oral; conditions: read-out: BPR; method in brief: as §3
[24] = Oral bioavailability in rhesus monkey at 1 mg/kg; assay type: ADME, organism-based, Macaca mulatta; conditions: in vivo; method in brief: as §1
Histamine H3 receptor [25] = molecular target: T1, Histamine H3 receptor; assay: Antagonist activity at human cloned histamine H3 receptor expressed in CHO-K1 cells assessed as inhibition of R-alpha-methylhistamine-induced [35S]GTPgammaS binding; assay type: functional, cell-based
[26] = Ex vivo drug level wild type mdr1a (+/+) CF1 mouse plasma at 1 mg/kg, po after 2 hrs; assay type: ADME, organism-based; parameters: dose 1 mg/kg, route oral; conditions: read-out: Drug uptake; method in brief: as §5
[27] = Plasma concentration in Sprague-Dawley rat at 10 mg/kg, po after 2 hrs; assay type: ADME, organism-based; parameters: dose 10 mg/kg, route oral; method in brief: as §3
[28] = Cmax in rhesus monkey at 0.3 mg/kg, iv and 1 mg/kg, po; assay type: ADME, organism-based, Macaca mulatta; conditions: in vivo; method in brief: as §1
[29] = Cmax in Sprague-Dawley rat at 1 mg/kg, iv and 3 mg/kg, po; assay type: ADME, organism-based; conditions: in vivo; method in brief: as §1
Histamine H2 receptor = Histamine H2 receptor (Homo sapiens, UniProt P25021); assay: Inhibition of human histamine H2 receptor
Chain of Histamine H2 receptor (P25021 whole entry): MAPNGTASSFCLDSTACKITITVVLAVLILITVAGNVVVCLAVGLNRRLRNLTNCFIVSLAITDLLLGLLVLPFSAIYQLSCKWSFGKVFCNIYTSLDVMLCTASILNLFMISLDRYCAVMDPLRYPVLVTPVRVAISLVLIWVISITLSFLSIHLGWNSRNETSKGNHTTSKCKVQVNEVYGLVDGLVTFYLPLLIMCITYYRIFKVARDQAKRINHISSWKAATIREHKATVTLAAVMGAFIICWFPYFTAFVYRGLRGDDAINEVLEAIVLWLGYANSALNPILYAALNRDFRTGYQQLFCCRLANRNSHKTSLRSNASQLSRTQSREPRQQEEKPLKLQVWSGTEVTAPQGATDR

Mus musculus [30] = assay: Toxicity against in ICR mouse assessed as gross behavior activity at 100 mg/kg; assay type: organism-based; parameters: dose 100 mg/kg; conditions: in vivo
Method in brief: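 Mice dosed orally at 100 mg/kg. Scored for psychomotor and motor activity, muscle tone, CNS excitation, autonomic responses and reflexes.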

Mus musculus [31] = assay: Ex vivo receptor occupancy of histamine H3 receptor expressed in wild type po dosed CF1 mouse brain after 2 hrs; assay type: functional; method in brief: as §4
[32] = Oral bioavailability in Sprague-Dawley rat at 3 mg/kg; assay type: ADME, organism-based; conditions: in vivo; method in brief: as §1
Mus musculus [33] = assay: Ex vivo receptor occupancy of histamine H3 receptor expressed in po dosed wild type CF1 mouse plasma assessed by brain occupancy/brain to plasma ratio after 2 hrs; assay type: functional; method in brief: as §4
[34] = Ratio of drug level in cerebrospinal fluid to brain in Sprague-Dawley rat at 10 mg/kg, po after 2 hrs; assay type: ADME, organism-based, CSF/Brain; parameters: dose 10 mg/kg, route oral; conditions: in vivo
[35] = Ratio of drug level brain to plasma in mdr1a (-/-) deficient CF1 mouse at 1 mg/kg, po after 2 hrs; assay type: ADME, organism-based; parameters: dose 1 mg/kg, route oral; conditions: read-out: BPR; method in brief: as §5
[36] = Plasma clearance in Sprague-Dawley rat at 1 mg/kg, iv; assay type: ADME, organism-based; parameters: dose 1 mg/kg, route intravenous; method in brief: as §1
Brain [37] = assay: Ex vivo drug level in wild type mdr1a (+/+) CF1 mouse brain at 1 mg/kg, po after 2 hrs; assay type: ADME, organism-based; parameters: dose 1 mg/kg, route oral; method in brief: as §5

Cmax [1]: 280 nM
Drug uptake (Brain [2]): 2.3 nmol/g
Ki (Histamine H3 receptor [3]): 2.3 nM
Ki (Histamine H3 receptor [5]): 3.6 nM
Ratio (LLC-PK1 [6]): 2.5
clearance [9]: 26 mL/min/kg
AUC(0-inf) [10]: 1.3 µM·h
AUC(0-inf) [11]: 1.66 µM·h
Ki (Histamine H3 receptor [12]): 3.9 nM
Drug uptake (Brain [13]): 0.137 nmol/g
concentration at 2 h [14]: 110 nM
Kp at 2 h [15]: 2.6
clearance [16]: 13 mL/min/kg
concentration at 2 h [17]: 10 nM
IC50 (Histamine H4 receptor): > 10000 nM
Ratio (LLC-PK1 [19]): 0.7
bioavailability [20]: 46%
AUC(0-inf) [21]: 0.15 µM·h
IC50 (Histamine H1 receptor): > 10000 nM
Cmax [22]: 3200 nM
Kp at 2 h [23]: 3.3
bioavailability [24]: 11%
IC50 (Histamine H3 receptor [25]): 0.33 nM
concentration at 2 h [26]: 12 nM
concentration at 2 h [27]: 700 nM
Cmax [28]: 50 nM
Cmax [29]: 420 nM
IC50 (Histamine H2 receptor): > 10000 nM
bioavailability [32]: 33%
Ratio [34]: 0.05
Kp at 2 h [35]: 13
clearance [36]: 24 mL/min/kg
Drug uptake (Brain [37]): 0.031 nmol/g
Compound: Cc1nc2cccc(C(F)(F)F)c2c(=O)n1-c1ccc(OC2CCN(C3CCC3)CC2)cc1
Activity (Canis familiaris): Non-toxic
Activity (Rattus norvegicus [4]): >90%
IC50 [7]: > 10000 nM
Occ90 (Mus musculus [8]): 11 nM
Activity (Rattus norvegicus [18]): Dose-dependent effect
Activity (Mus musculus [30]): Non-toxic
Occ90 (Mus musculus [31]): 0.15 nmol/g
Occ90 (Mus musculus [33]): 58 nM
